This note sets out measurements from ChEMBL document CHEMBL5137048, “Design and synthesis of water-soluble prodrugs of rifabutin for intraveneous administration” (Eur J Med Chem, 2022).

Converted amounts (≈) assume the structure as drawn. Some results are limits rather than exact numbers.

Broadly, the MIC is the smallest concentration in the dilution series that meets the test's criterion for growth inhibition. What is called Tmax is the time from dosing to the highest level. The term AUC(0-inf) denotes the area under the concentration-time curve extrapolated to infinity. Read a low AUC(0-inf) as low exposure. By solubility is commonly meant how much of the substance goes into solution per volume. Usually Cmax stands for the peak of the concentration-time curve.

Series [1] concerns Acinetobacter baumannii. The series can be described thus: Antibacterial activity against Acinetobacter baumannii HUMC1 assessed as inhibition of bacterial growth incubated for 20 hrs by microdilution assay. In kind it is functional. The essentials: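 Broth microdilution per CLSI against XDR A. baumannii HUMC1. Inoculum 5×10^5 CFU/mL in RPMI + 10% FCS, or in CAMHB + 50% human serum. Compounds tested as 2-fold dilutions from 32 µg/mL final. Plates incubated without shaking at 35 °C for 20 h. MIC read visually as the lowest concentration with no visible growth. Three independent replicates.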
On the technique in general: In broth dilution the organism is exposed to a series of concentrations in liquid medium.

Series [2] can be described thus: Stability in human plasma assessed as compound remaining at 6 hrs by HPLC-MS analysis. In kind it is ADME, cell-free. As to conditions: read-out: Stability.
The nature of series [3]: Chemical stability of compound by UPLC-MS/MS analysis. The note with it: pH 7.4.
A short description of series [4]: Tmax in CD-1 mouse at 7 mg/kg, iv measured at 5 to 24 hrs by LC-MS/MS analysis. In kind it is ADME, organism-based. As to conditions: in vivo, time lower 5 hrs. The gist of the method: (§1)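 Female CD-1 (RjOrl:SWISS) mice, 8 weeks old at delivery, 9 per compound, given a single IV bolus into a lateral tail vein at 5 mL/kg. Basic compounds were dosed in 0.9% NaCl with 26 mM HCl, with 10% DMSO added for the parent drug; the phosphate prodrug was dosed in PBS pH 7.4. Retrobulbar blood was taken at 5, 15, 30 min and 1, 2, 4, 8, 12, 24 h. Plasma rifabutin was quantified by LC-MS/MS against a calibration curve, with griseofulvin as internal standard.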

Series [5] in a line: Plasma concentration in CD-1 mouse at 7 mg/kg, iv measured after 24 hrs by LC-MS/MS analysis. The note with it: in vivo. In kind it is ADME, organism-based. The gist of the method:
as §1

A short description of series [6]: Elimination half life in CD-1 mouse at 7 mg/kg, iv measured at 5 to 24 hrs by LC-MS/MS analysis. It counts as ADME, organism-based. As to conditions: in vivo, time lower 5 hrs, read-out: LambdaZ (converted). The essentials:
as §1

Series [7] has as its system Acinetobacter baumannii. The series can be described thus: Antibacterial activity against Acinetobacter baumannii assessed as reduction in bacterial growth in CAMHB preincubated 6 hrs followed by human serum addition and measured after 20 hrs by microdilution assay. It counts as functional.
Series [8] relates to Staphylococcus aureus. The series can be described thus: Antibacterial activity against Staphylococcus aureus assessed assessed as reduction in bacterial growth in CAMHB in absence of human serum measured after 20 hrs by microdilution assay. It counts as functional. The essentials: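 S. aureus USA300 UAMS-1625 in CAMHB without serum. CLSI broth microdilution, inoculum 5×10^5 CFU/mL, 2-fold dilutions from 32 µg/mL final. Plates held static at 35 °C for 20 h. MIC was the lowest concentration with no visible growth. Three independent replicates.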

Series [9] is described as follows: AUC (0 to infinity) in CD-1 mouse at 7 mg/kg, iv measured at 5 to 24 hrs by LC-MS/MS analysis. The note with it: in vivo. Set-up: dose 7 mg/kg, route iv. It counts as ADME, organism-based. The essentials: as §1
Series [10] can be described thus: Water solubility of compound in PBS buffer at pH 7.4 by UPLC-MS analysis. It counts as physicochemical. The essentials:
(§2)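 Compounds were suspended at a nominal 10 or 50 mg/mL in PBS pH 7.4 or 26 mM HCl, vortexed, and mixed at 35 rpm for 24 h at RT. The mixture was centrifuged, the supernatant filtered and diluted 2000-fold in CH3CN, and analysed by UPLC-MS/MS (MRM). Solubility = AUC(buffer)/AUC(DMSO) × theoretical concentration.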

Series [11] deals with Staphylococcus aureus. The series can be described thus: Antibacterial activity against Staphylococcus aureus assessed as reduction in bacterial growth in CAMHB preincubated 6 hrs followed by human serum addition and measured after 20 hrs by microdilution assay. In kind it is functional. The note with it: time 26 hrs. The essentials: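 S. aureus USA300 UAMS-1625 in CAMHB. Drug at 10-fold the 32 µg/mL top concentration was first preincubated in 100% human serum for 6 h, then serially diluted 2-fold and bacteria added (5×10^5 CFU/mL inoculum). Plates held static at 35 °C for 20 h. MIC read visually. Three independent replicates.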

Series [12] in a line: Cmax in CD-1 mouse at 7 mg/kg, iv measured at 5 to 24 hrs by LC-MS/MS analysis. As to conditions: in vivo. In kind it is ADME, organism-based. Further details: dose 7 mg/kg, route iv. The essentials:
as §1

Series [13] is described as follows: Water solubility of compound in HCL by UPLC-MS analysis. In kind it is physicochemical. The essentials:
as §2

Series [14] in a line: Cmax in CD-1 mouse at 5 mg/kg, iv measured at 5 to 24 hrs by LC-MS/MS analysis. In kind it is ADME, organism-based. Set-up: dose 5 mg/kg, route iv. As to conditions: in vivo. The essentials:
as §1

Series [15] in a line: Elimination half life in CD-1 mouse at 5 mg/kg, iv measured at 5 to 24 hrs by LC-MS/MS analysis. As to conditions: in vivo, time lower 5 hrs, read-out: LambdaZ (converted). It counts as ADME, organism-based. The essentials: as §1
Series [16] can be described thus: AUC (0 to infinity) in CD-1 mouse at 5 mg/kg, iv measured at 5 to 24 hrs by LC-MS/MS analysis. In kind it is ADME, organism-based. The note with it: in vivo. Further details: dose 5 mg/kg, route iv. The gist of the method: as §1
The nature of series [17]: Cmax in CD-1 mouse at 6.5 mg/kg, iv measured at 5 to 24 hrs by LC-MS/MS analysis. It counts as ADME, organism-based. Set-up: time lower 5 hrs, dose 6.5 mg/kg, route iv. As to conditions: in vivo. The gist of the method:
as §1

Series [18] can be described thus: AUC (0 to infinity) in CD-1 mouse at 6.5 mg/kg, iv measured at 5 to 24 hrs by LC-MS/MS analysis. It counts as ADME, organism-based. Set-up: dose 6.5 mg/kg, route iv. The note with it: in vivo. The essentials: as §1
Series [19] in a line: Tmax in CD-1 mouse at 6.5 mg/kg, iv measured at 5 to 24 hrs by LC-MS/MS analysis. It counts as ADME, organism-based. The note with it: in vivo, time lower 5 hrs. The gist of the method: as §1
Series [20] can be described thus: Plasma concentration in CD-1 mouse at 6.5 mg/kg, iv measured after 24 hrs by LC-MS/MS analysis. In kind it is ADME, organism-based. As to conditions: in vivo. The essentials: as §1
The nature of series [21]: Elimination half life in CD-1 mouse at 6.5 mg/kg, iv measured at 5 to 24 hrs by LC-MS/MS analysis. In kind it is ADME, organism-based. As to conditions: in vivo, time lower 5 hrs, read-out: LambdaZ (converted). The gist of the method: as §1

As for `COCCOC(=O)N1C2=C3NC(=O)/C(C)=C\C=C\[C@H](C)[C@H](O)[C@@H](C)[C@@H](O)[C@@H](C)[C@H](OC(C)=O)[C@H](C)[C@@H](OC)/C=C/O[C@@]4(C)Oc5c(C)c(O)c(c(c5C4=O)C2NC12CCN(CC(C)C)CC2)C3=O` (stereo partly specified), in the series with Acinetobacter baumannii [1], the MIC is 0.06 µg/mL (≈ 0.0631 µM). Moreover, in [2], the remaining at 6 h is 86%.

In the case of `COCCC(=O)N1C2=C3NC(=O)/C(C)=C\C=C\[C@H](C)[C@H](O)[C@@H](C)[C@@H](O)[C@@H](C)[C@H](OC(C)=O)[C@H](C)[C@@H](OC)/C=C/O[C@@]4(C)Oc5c(C)c(O)c(c(c5C4=O)C2NC12CCN(CC(C)C)CC2)C3=O` (stereo partly specified), the remaining at 6 h in series [2] stood at 2%.

The compound `CO[C@H]1/C=C/O[C@@]2(C)Oc3c(C)c(O)c4c(c3C2=O)C2NC3(CCN(CC(C)C)CC3)NC2=C(NC(=O)/C(C)=C\C=C\[C@H](C)[C@H](OC(=O)CN(C)C(=O)CNC(=O)OCc2ccc(OP(=O)(O)O)cc2)[C@@H](C)[C@@H](O)[C@@H](C)[C@H](OC(C)=O)[C@@H]1C)C4=O` (stereo partly specified) showed a Stability in series [3] of 101%. Moreover, in series [4], the Tmax came to 4.98 min. Further, the Drug uptake result in series [5] was “Active”. For the same compound, in [6], the half-life was 2.9 h. The minimal inhibitory concentration (MIC) in the series on Acinetobacter baumannii [7] is 0.001 µg/mL (≈ 0.000828 µM); in the series with Staphylococcus aureus [8], 32 µg/mL (≈ 26.5 µM); in the series on Staphylococcus aureus [11] it was 0.06 µg/mL (≈ 0.0497 µM). Also, the AUC(0-inf) in [9] worked out at 8200 ng·h/mL. For the same compound, the solubility in series [10] is 4.5 mg/mL (≈ 3730 µM). The Cmax in series [12] was 2700 ng/mL.

With `CO[C@H]1/C=C/O[C@@]2(C)Oc3c(C)c(O)c4c(c3C2=O)C2=NC3(CCN(CC(C)C)CC3)NC2=C(NC(=O)/C(C)=C\C=C\[C@H](C)[C@H](O)[C@@H](C)[C@@H](O)[C@@H](C)[C@H](OC(C)=O)[C@@H]1C)C4=O` [RIFABUTIN], the MIC with Acinetobacter baumannii [1] was 0.002 µg/mL (≈ 0.00236 µM); with Acinetobacter baumannii [7], 0.00025 µg/mL (≈ 0.000295 µM); with Staphylococcus aureus [8] it was 0.016 µg/mL (≈ 0.0189 µM); in the series with Staphylococcus aureus [11] it was 0.03 µg/mL (≈ 0.0354 µM). In addition, the solubility in series [13] worked out at 17.7 mg/mL (≈ 20900 µM); in series [10], 0.2 mg/mL (≈ 236 µM). Besides, the peak concentration (Cmax) in series [14] was determined as 2200 ng/mL. The half-life in series [15] is 3.4 h. In series [16], this compound yielded an AUC(0-inf) of 6600 ng·h/mL.

Turning to `COCCC(=O)O[C@@H]1[C@@H](C)[C@@H](O)[C@@H](C)[C@H](OC(C)=O)[C@H](C)[C@@H](OC)/C=C/O[C@@]2(C)Oc3c(C)c(O)c4c(c3C2=O)C2NC3(CCN(CC(C)C)CC3)NC2=C(NC(=O)/C(C)=C\C=C\[C@@H]1C)C4=O` (stereo partly specified), the MIC in the series on Acinetobacter baumannii [1] is more than 32 µg/mL. Further, in series [2], the remaining at 6 h was determined as 99%.

`CO[C@H]1/C=C/O[C@@]2(C)Oc3c(C)c(O)c4c(c3C2=O)C2NC3(CCN(CC(C)C)CC3)NC2=C(NC(=O)/C(C)=C\C=C\[C@H](C)[C@H](OC(=O)CN(C)C(=O)COC(=O)CN(C)C)[C@@H](C)[C@@H](O)[C@@H](C)[C@H](OC(C)=O)[C@@H]1C)C4=O` (stereo partly specified) had a Cmax in [17] of 1100 ng/mL. Also, in [3], the Stability worked out at 101%. In addition, the solubility in series [13] was determined as 12.2 mg/mL (≈ 11500 µM); in series [10], 0.7 mg/mL (≈ 658 µM). The compound further gave an AUC(0-inf) in series [18] of 6700 ng·h/mL. Further, the MIC was 0.001 µg/mL (≈ 0.000941 µM) in the series with Acinetobacter baumannii [7], 1 µg/mL (≈ 0.941 µM) in the series with Staphylococcus aureus [8] and 0.06 µg/mL (≈ 0.0564 µM) with Staphylococcus aureus [11]. In addition, in series [19], the Tmax came to 4.98 min. Further, the Drug uptake result in [20] is “Active”. Moreover, in series [21], the half-life is 3 h.

With `CO[C@H]1/C=C/O[C@@]2(C)Oc3c(C)c(O)c4c(c3C2=O)C2NC3(CCN(CC(C)C)CC3)NC2=C(NC(=O)/C(C)=C\C=C\[C@H](C)[C@H](OC(=O)CN(C)C(=O)CNC(=O)[C@@H](N)CCCCN)[C@@H](C)[C@@H](O)[C@@H](C)[C@H](OC(C)=O)[C@@H]1C)C4=O` (stereo partly specified), the highest level in series [17] (Cmax) was 300 ng/mL. The same compound yielded a Stability in series [3] of 99%. The solubility was 34.4 mg/mL (≈ 31100 µM) in series [13] and more than 50 mg/mL in series [10]. For the same compound, the AUC(0-inf) in series [18] is 1000 ng·h/mL. Moreover, the MIC in the series on Acinetobacter baumannii [7] is 0.001 µg/mL (≈ 0.000905 µM); in the series with Staphylococcus aureus [8], 16 µg/mL (≈ 14.5 µM); in the series with Staphylococcus aureus [11] it was 0.06 µg/mL (≈ 0.0543 µM). Moreover, the Tmax in [19] stood at 4.98 min. Moreover, the Drug uptake result in series [20] is listed as “Active”. Also, the half-life in series [21] was 10.7 h.
